Experimental findings from ChEMBL document CHEMBL4680109, “A road map for prioritizing warheads for cysteine targeting covalent inhibitors” (Eur J Med Chem, 2018) are described below.

Data set [1] can be described thus: Drug degradation in pH 7.4 PBS buffer at 100 uM measured up to 24 hrs by LC-MS/MS analysis. In kind it is physicochemical. Particulars: pH 7.4, 24 h.
Data set [2] concerns Escherichia coli. Nature of the data set: Inhibition of Escherichia coli MurA assessed as residual activity at 250 uM using UNAG and PEP as substrate preincubated for 30 mins in presence of UNAG followed by PEP addition and measured after 15 mins by malachite green colorimetric assay relative to control. Particulars: time 45.0 min.
Data set [3] is described as follows: Inhibition of Staphylococcus aureus MurA expressed in Escherichia coli using UNAG and PEP as substrate preincubated for 30 mins in presence of UNAG followed by PEP addition and measured after 15 mins by malachite green colorimetric assay. In outline:
(§1)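 IC50 from MurA (E. coli or S. aureus) residual activities at seven compound concentrations. Conditions: 30 min preincubation with UNAG at 37 °C, then PEP, 15 min at 37 °C, in 50 mM Hepes pH 7.8, 0.005% Triton X-114 and 5% DMSO. Malachite green read at 650 nm. Values are means of duplicates.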

Another data set deals with Staphylococcus aureus. The experiment in a line: Inhibition of Staphylococcus aureus MurA expressed in Escherichia coli assessed as residual activity at 100 uM using UNAG and PEP as substrate preincubated for 30 mins in presence of UNAG followed by PEP addition and measured after 15 mins by malachite green colorimetric assay relative to control. Particulars: time 45.0 min.

For data set [4], the target named is Cathepsin B (Homo sapiens) (UniProt P07858). Nature of the data set: Inhibition of recombinant cathepsin B (unknown origin) endopeptidase activity expressed in Escherichia coli assessed as residual activity at 100 uM using Z-RR-AMC as substrate preincubated for 30 mins under shaking in presence of 5 mM cysteine followed by substrate addition relative to control.

Data set [5] is described as follows: Inhibition of recombinant cathepsin X (unknown origin) expressed in Pichia pastoris assessed as residual activity at 100 uM using Abz-Fek(Dnp)-OH as substrate preincubated for 30 mins under shaking in presence of 5 mM cysteine followed by substrate addition relative to control. Particulars: Homo sapiens.
The target in data set [6] is Cathepsin B (Homo sapiens) (UniProt P07858). The experiment in a line: Inhibition of recombinant cathepsin B (unknown origin) exopeptidase activity expressed in Escherichia coli assessed as residual activity at 100 uM using Abz-GIVRAK(Dnp)-OH as substrate preincubated for 30 mins under shaking in presence of 5 mM cysteine followed by substrate addition relative to control.

Data set [7] can be described thus: Inhibition of Escherichia coli MurA using UNAG and PEP as substrate preincubated for 30 mins in presence of UNAG followed by PEP addition and measured after 15 mins by malachite green colorimetric assay. Put shortly:
as §1

The subject of data set [8] is Escherichia coli. Nature of the data set: Inhibition of Escherichia coli MurA assessed as residual activity at 100 uM using UNAG and PEP as substrate preincubated for 30 mins in presence of UNAG followed by PEP addition and measured after 15 mins by malachite green colorimetric assay relative to control. To be noted: time 45.0 min.
For data set [9], the system named is Escherichia coli. The experiment in a line: Inhibition of Escherichia coli MurA assessed as residual activity at 100 uM using UNAG and PEP as substrate preincubated for 30 mins in presence of UNAG followed by PEP addition and measured after 15 mins in presence of 5 mM cysteine by malachite green colorimetric assay relative to control. To be noted: time 45.0 min. In outline: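 MurA from E. coli, with the enzyme diluted in Hepes pH 7.8 containing cysteine (15 mM in buffer, giving 5 mM in incubation). Preincubated with UNAG and compound for 30 min at 37 °C, then PEP added and reacted 15 min at 37 °C. Phosphate read by malachite green at 650 nm. Duplicates; residual activity is versus DMSO control.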

For `C=CC(=O)N1CCC(Cc2ccccc2)CC1`, the Stabilty entry in [1] is recorded as “Unstable”.

Usually IC50 stands for the point on the concentration scale where inhibition reaches its midpoint. For the compound `CCOC(=O)C#CC(F)(F)F`, the Activity worked out at 100% with Escherichia coli [2]; 31% in the data set with Staphylococcus aureus; 100% in data set [4]; 99% in data set [5]; 89% in data set [6]; 15% in the data set on Escherichia coli [8]. The Activity in the data set on Escherichia coli [9] is 98%. Moreover, the IC50 in data set [3] was 47 µM; in data set [7], 24 µM.
